For data set [1], the system named is RAW264.7. As to the kind of experiment: Antiinflammatory activity in mouse RAW264.7 cells assessed as inhibition of LPS-induced IFN-gamma production at 5 uM pretreated for 15 mins before LPS challenge measured after 24 hrs by ELISA. Format: functional, cell-based. A digest of the protocol:
(§1)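 RAW 264.7 macrophages pre-incubated 15 min with compound or left untreated, then LPS 250 ng/ml for 24 h. IL-6, IL-1, TNF and IFN measured in supernatant by ELISA. Means ± S.D. of three independent experiments run in triplicate.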
In general terms: ELISA stands for enzyme-linked immunosorbent assay.

Data set [2] has as its system RAW264.7. In words: Antiinflammatory activity in mouse RAW264.7 cells assessed as inhibition of LPS-induced TNFalpha production at 5 uM pretreated for 15 mins before LPS challenge measured after 24 hrs by ELISA. It is filed as functional, cell-based. A digest of the protocol:
as §1

The test system of data set [3] is RAW264.7. In words: Cytotoxicity against LPS-stimulated mouse RAW264.7 cells assessed as cell viability at 1 to 50 uM pretreated for 15 mins before LPS challenge measured after 24 hrs by MTT assay. Format: cell-based. The settings on record: raw264.7, 24 h. A digest of the protocol:
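RAW 264.7 cells pre-treated 15 min with compound (1, 5, 10, 25, 50), then LPS 250 ng/ml for 24 h. Viability by MTT: 4 h at 37 °C, formazan dissolved in DMSO, absorbance 540 nm, relative to untreated control. Triplicate; means ± S.D. of three experiments.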
In general terms: Tetrazolium dyes change colour on reduction, which living cells bring about.

Data set [4] relates to RAW264.7. As to the kind of experiment: Antiinflammatory activity in mouse RAW264.7 cells assessed as inhibition of LPS-induced IL-6 production at 5 uM pretreated for 15 mins before LPS challenge measured after 24 hrs by ELISA. Format: functional, cell-based. A digest of the protocol: as §1
In data set [5] the test system is RAW264.7. In words: Inhibition of NF-kappaB activation in LPS-stimulated mouse RAW264.7 cells assessed as IkappaBalpha degradation pretreated at 5 uM for 15 mins before LPS challenge measured after 24 hrs by Western blotting. It is filed as cell-based. (A western blot detects proteins with antibodies after separation by electrophoresis.)
Data set [6] has as its system RAW264.7. As to the kind of experiment: Antiinflammatory activity in mouse RAW264.7 cells assessed as inhibition of LPS-induced NOS2 protein expression pretreated at 5 uM for 15 mins before LPS challenge measured after 24 hrs by Western blotting. It is filed as functional, cell-based. Put shortly:
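Macrophages pre-incubated 15 min with compound, then LPS 250 ng/ml for 24 h. NOS-2 protein detected by Western blot with β-actin as loading control. A representative of three experiments is shown.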

Data set [7] deals with RAW264.7. As to the kind of experiment: Antiinflammatory activity in mouse RAW264.7 cells assessed as inhibition of LPS-induced IL-1alpha production at 5 uM pretreated for 15 mins before LPS challenge measured after 24 hrs by ELISA. It is filed as functional, cell-based. Put shortly:
as §1

Data set [8] deals with RAW264.7. As to the kind of experiment: Antiinflammatory activity in mouse RAW264.7 cells assessed as inhibition of LPS-induced nitric oxide release pretreated for 15 mins before LPS challenge measured after 24 hrs by Griess method. Format: functional, cell-based. Put shortly:
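RAW 264.7 cells pre-incubated 15 min with compound (1–25 range in the table; 1, 5, 10, 25, 50 for dose-response) or DMSO vehicle, then LPS 250 ng/ml for 24 h. Nitrite in supernatant measured by Griess reagent, absorbance at 548 nm against NaNO2 standard. IC50 is the concentration giving 50% inhibition of NO release. Means ± SD of three independent experiments in triplicate.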

For data set [9], the system named is RAW264.7. As to the kind of experiment: Antiinflammatory activity in mouse RAW264.7 cells assessed as inhibition of LPS-induced NOS2 mRNA expression pretreated at 5 uM for 15 mins before LPS challenge measured after 4 hrs by RT-PCR analysis. Format: functional, cell-based. A digest of the protocol: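 Macrophages pre-incubated 15 min with compound, then LPS 250 ng/ml for 4 h. NOS-2 mRNA measured by real-time quantitative PCR, samples in duplicate, normalized to housekeeping gene 36B4 (acidic ribosomal phosphoprotein P0). Fold induction taken from average replicate values. Means ± S.D. of three independent experiments in triplicate; Student's unpaired t test vs LPS.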

The nature of data set [10]: Cytotoxicity against LPS-stimulated mouse RAW264.7 cells assessed as cell viability at 1 to 25 uM pretreated for 15 mins before LPS challenge measured after 24 hrs by MTT assay. Format: cell-based. The settings on record: LPS-stimulated RAW264.7 cells, read-out: Activity. Put shortly: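 RAW 264.7 cells plated at 10⁵ cells/well, treated with compound at 1–25 in the presence of LPS 250 ng/ml for 24 h. MTT then added for 4 h at 37 °C, formazan extracted in DMSO, absorbance read at 540 nm. Viability expressed relative to untreated controls. Triplicate wells, at least three independent experiments.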

SMILES strings stand for the structures. The source made the active and inactive calls. The calls are words filed in the database; no cut-off is given here.

Consider 11 molecules from ChEMBL document CHEMBL1759881, “Synthesis and anti-inflammatory activity of ent-kaurene derivatives” (Eur J Med Chem, 2011).

Usually IC50 stands for the concentration needed to halve the response being measured.

Regarding `C[C@@]12CCC[C@@](C)(C(=O)OC[Si](C)(C)C)[C@H]1CC[C@@]1(CC(=O)O)CCCC[C@H]12`, the outcome in [1], in data set [2], in [4], in [5], in data set [6] and in data set [7] was Active. Further, the result in data set [9] was Active. Further, the Activity entry in [3] is “Non-toxic”. For the same molecule, in [8], the IC50 is 7 µM. Further, the inhibition entry in data set [8] is “Dose-dependent effect”. In addition, the viability at 24 h, up to 25 µM in data set [10] worked out at 95%.

Consider `C=C1[C@@H]2CC[C@H]3[C@]4(C)CCC[C@@](C)(C(=O)OC)[C@H]4CC[C@]3(C2)[C@H]1OC(=O)CCCCCCCCCCC`, for which the IC50 in data set [8] is more than 25 µM. In addition, in data set [10], the viability at 24 h, up to 25 µM was 95%.

With `C=C1C[C@@]23CC[C@@H]4[C@](C)(CO)CCC[C@@]4(C)[C@@H]2CC[C@@H]1C3`, the IC50 in data set [8] is 10 µM. In addition, the viability at 24 h, up to 25 µM in data set [10] is 80%.

For `COC(=O)[C@]1(C)CCC[C@@]2(C)[C@@H]3CC[C@@H]4C[C@@]3(CC[C@@H]21)C[C@@]41COS(=O)O1` (stereo not given in full), the IC50 in data set [8] came to 17 µM. In addition, in data set [10], the viability at 24 h, up to 25 µM turned out to be 95%.

Regarding `COC(=O)[C@]1(C)CCC[C@@]2(C)[C@@H]3CC[C@@H]4C[C@@]3(CC[C@@H]21)C[C@]4(C)OC`, the IC50 in data set [8] was more than 25 µM. Besides, in data set [10], the viability at 24 h, up to 25 µM is 90%.

Turning to `C=C1C[C@@]23CC[C@@H]4C(C)(C(=O)O)CCC[C@@]4(C)C2=CC[C@@H]1C3` (stereo not given in full), in data set [8], the IC50 is 15 µM. In addition, in [10], the viability at 24 h, up to 25 µM was found to be 90%.

As for `COC(=O)[C@]1(C)CCC[C@@]2(C)[C@@H]3CC[C@@H]4C[C@@]3(CC[C@@H]21)[C@@H](OC(C)=O)C4=O`, the half-maximal inhibitory concentration (IC50) in data set [8] was more than 25 µM. Also, the viability at 24 h, up to 25 µM in [10] was determined as 99%.

In the case of `COC(=O)[C@]1(C)CCC[C@@]2(C)[C@@H]3CC[C@@H]4C[C@@]3(CC[C@@H]21)C[C@H]4C` [DIHYDRO KAURENOIC ACID METHYL ESTER], the IC50 in data set [8] is more than 25 µM. Also, the viability at 24 h, up to 25 µM in data set [10] amounted to 72%.

Regarding `COC(=O)[C@]1(C)CCC[C@@]2(C)[C@@H]3CC[C@@H]4C[C@@]3(CC[C@@H]21)C[C@H]4/C=N/O`, the IC50 in [8] is more than 25 µM. For the same molecule, the viability at 24 h, up to 25 µM in data set [10] amounted to 25%.

`C[C@@]12CCC[C@@](C)(C(=O)OCc3ccccc3)[C@H]1CC[C@@]1(CC(=O)O)CCCC[C@H]12`: the result in [1], in data set [2], in data set [4], in data set [5], in data set [6] and in data set [7] was Active. The result in data set [9] was Active. Besides, the Activity entry in data set [3] is “Non-toxic”. Besides, the IC50 in data set [8] was found to be 7 µM. Further, the inhibition result in data set [8] was “Dose-dependent effect”. In [10], the viability at 24 h, up to 25 µM was found to be 95%.

Consider `COC(=O)[C@]1(C)CCC[C@@]2(C)[C@@H]3CC[C@@H]4C[C@]3(C=C4/C=N/O)CC[C@@H]21`, for which the IC50 in data set [8] was more than 25 µM. In data set [10], the viability at 24 h, up to 25 µM is 99%.
